Data set [1] relates to Mycobacterium tuberculosis. The data set can be described thus: Antimycobacterial activity against Mycobacterium tuberculosis 14862 clinical isolate measured by MABA assay. Format: functional. The procedure, abridged: (§1)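 Microplate Alamar Blue assay against replicating M. tuberculosis H37Rv or clinical isolates. MIC is the lowest concentration giving ≥90% reduction in fluorescence relative to the mean of replicate bacterium-only controls.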

Data set [2] in a line: Toxicity in BALB/c mouse infected with Mycobacterium tuberculosis H37Rv assessed as body weight at 25 mg/kg, po administered 5 times a week from day 10 to 30. It is filed as organism-based. The conditions noted are these: in vivo. The procedure, abridged:
(§2)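 Female SPF BALB/c mice, 18–20 g, 6 per group, aerosol-infected with M. tuberculosis H37Rv to deposit 50–100 bacilli per lung. Oral gavage in 0.5% CMC at 25 or 100 mg/kg, 5 days/week from day 10 to day 30; controls get vehicle. Lungs harvested the next day and plated on 7H11 for 3 weeks at 37 °C. Mean log10 CFU compared by Student's t test.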

Data set [3] relates to Mycobacterium tuberculosis. Kind of data set: Antimycobacterial activity against Mycobacterium tuberculosis 13946 clinical isolate measured by MABA assay. It is filed as functional. The method, boiled down: as §1
In general terms: Alamar Blue is a resazurin reagent that responds to reducing activity.

Data set [4] has as its system Mycobacterium tuberculosis. The data set can be described thus: Antimycobacterial activity against Mycobacterium tuberculosis H37Rv infected in BALB/c mouse assessed as reduction in log10 CFU in lungs at 25 mg/kg, po administered 5 times a week from day 10 to 30. It is filed as functional. The procedure, abridged:
as §2

Data set [5] relates to Mycobacterium tuberculosis. Kind of data set: Antimycobacterial activity against Mycobacterium tuberculosis H37Rv measured by MABA assay. Format: functional. The method, boiled down: as §1
Data set [6] has as its target Voltage-gated inwardly rectifying potassium channel KCNH2 (Homo sapiens, UniProt Q12809). Kind of data set: Inhibition of hERG. Format: toxicity. The method, boiled down: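 Electrophysiological recording of hERG current at 30, 10, 3.0, 1.0 and 0.3 µM, run in duplicate for IC50.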
Data set [7] in a line: Cytotoxicity against mouse J774.A1 cells measured by MTT assay. It is filed as toxicity, cell-based. The procedure, abridged:
(§3)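 Vero, HepG2 and mouse J774A.1 cells grown in RPMI 1640 with 10% FBS. MTT read-out in 96-well format.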
(In general: Tetrazolium assays rely on reduction of a dye to a coloured formazan, in cell work by metabolically active cells.)

The nature of data set [8]: Metabolic stability in human hepatocytes assessed as compound remaining at 1 uM measured by LC-MS/MS analysis. The conditions noted are these: read-out: Stability. Format: ADME, cell-based, Hepatocyte. The method, boiled down: (§4)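 Compound at 1 µM with hepatocytes at 1 million cells/mL final; human hepatocytes are mixed donor, mouse are male. Incubated at 37 °C in CO2 at ~100 rpm. Sampled at 0, 15, 30, 60, 90 and 120 min, quenched in ice-cold ACN/MeOH with internal standard. Parent remaining measured by LC-MS/MS.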

Data set [9] in a line: Selectivity index, Ratio of IC50 for Vero cells over MIC for Mycobacterium tuberculosis H37Rv. Format: toxicity. As to conditions: monkey.
Data set [10] is described as follows: Metabolic stability in mouse hepatocytes assessed as compound remaining at 1 uM measured by LC-MS/MS analysis. It is filed as ADME, cell-based, Hepatocyte. As to conditions: read-out: Stability. The method, boiled down:
as §4

Data set [11] in a line: Cytotoxicity against African green monkey Vero cells measured by MTT assay. It is filed as toxicity, cell-based. The conditions noted are these: African green monkey (Chlorocebus sabaeus). The procedure, abridged:
as §3

The nature of data set [12]: Metabolic stability in mouse hepatocytes assessed as half-life at 1 uM measured by LC-MS/MS analysis. It is filed as ADME, cell-based, Hepatocyte. The procedure, abridged: as §4
Data set [13] is described as follows: Cytotoxicity against human HepG2 cells measured by MTT assay. It is filed as toxicity, cell-based. The method, boiled down: as §3
Data set [14] is described as follows: Metabolic stability in human hepatocytes assessed as half-life at 1 uM measured by LC-MS/MS analysis. It is filed as ADME, cell-based, Hepatocyte. The procedure, abridged: as §4
In data set [15] the target is T1, Decaprenylphosphoryl-beta-D-ribose oxidase (Mycobacterium tuberculosis (strain ATCC 25618 / H37Rv), UniProt P9WJF1).
T1 sequence (P9WJF1 whole entry): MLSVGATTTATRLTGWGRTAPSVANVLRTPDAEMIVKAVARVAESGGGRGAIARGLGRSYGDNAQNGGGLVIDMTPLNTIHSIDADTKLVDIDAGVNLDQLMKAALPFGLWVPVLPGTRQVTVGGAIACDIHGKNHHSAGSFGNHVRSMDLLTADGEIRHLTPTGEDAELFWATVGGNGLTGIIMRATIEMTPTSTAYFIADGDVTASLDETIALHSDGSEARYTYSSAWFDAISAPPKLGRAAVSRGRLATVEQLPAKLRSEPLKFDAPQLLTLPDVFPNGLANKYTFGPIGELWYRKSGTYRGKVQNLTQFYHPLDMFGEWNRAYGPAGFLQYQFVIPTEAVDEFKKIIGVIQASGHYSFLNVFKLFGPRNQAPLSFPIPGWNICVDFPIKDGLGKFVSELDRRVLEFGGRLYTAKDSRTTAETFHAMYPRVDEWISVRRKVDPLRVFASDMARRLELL
Kind of data set: Inhibition of recombinant Mycobacterium tuberculosis DprE1 measured by resazurin dye based assay. The method, boiled down:
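Resazurin-coupled fluorescence assay at 30 °C. Buffer: 50 mM HEPES pH 7.5, 100 mM NaCl, 1.5% DMSO, 100 µM Tween-20, 50 µM resazurin, 2 µM FAD. DprE1 at 1 µM with 1 mM FPR across inhibitor concentrations. Resorufin read at ex 530/em 595 nm. IC50 from initial velocities plotted against inhibitor concentration.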

In data set [16] the test system is Mycobacterium tuberculosis. Kind of data set: Antimycobacterial activity against Mycobacterium tuberculosis H37Rv infected in BALB/c mouse assessed as reduction in log10 CFU in lungs at 100 mg/kg, po administered 5 times a week from day 10 to 30. It is filed as functional. The procedure, abridged: as §2
Data set [17] concerns J774.A1. Kind of data set: Antimycobacterial activity against Mycobacterium tuberculosis H37Rv infected in mouse J774.A1 cells assessed as change in log10 CFU at 10 ug/ml. Format: functional. As to conditions: dose 10 µg/ml. The method, boiled down:
(§5)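 Mouse J774A.1 macrophages infected with M. tuberculosis H37Rv, test compound at final 10 or 5 µg/mL. Read-out is intracellular log10 CFU; Δlog10 CFU = untreated minus treated. Triplicates in at least three separate experiments.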

Data set [18] is described as follows: Toxicity in BALB/c mouse infected with Mycobacterium tuberculosis H37Rv assessed as body weight at 100 mg/kg, po administered 5 times a week from day 10 to 30. Format: organism-based. As to conditions: in vivo. The procedure, abridged: as §2
Data set [19] deals with J774.A1. Kind of data set: Antimycobacterial activity against Mycobacterium tuberculosis H37Rv infected in mouse J774.A1 cells assessed as change in log10 CFU at 5 ug/ml. It is filed as functional. The conditions noted are these: dose 5 µg/ml. The procedure, abridged: as §5

The structures appear in SMILES notation. Converted amounts (≈) assume the structure as drawn. Bounds are passed on as bounds.

As a reminder, the MIC is the smallest concentration in the dilution series that meets the test's criterion for growth inhibition. The IC50 is the concentration that inhibits the measured activity by half. Usually half-life stands for how long it takes for the measured level to halve.

Chain of Voltage-gated inwardly rectifying potassium channel KCNH2 (Q12809 whole entry): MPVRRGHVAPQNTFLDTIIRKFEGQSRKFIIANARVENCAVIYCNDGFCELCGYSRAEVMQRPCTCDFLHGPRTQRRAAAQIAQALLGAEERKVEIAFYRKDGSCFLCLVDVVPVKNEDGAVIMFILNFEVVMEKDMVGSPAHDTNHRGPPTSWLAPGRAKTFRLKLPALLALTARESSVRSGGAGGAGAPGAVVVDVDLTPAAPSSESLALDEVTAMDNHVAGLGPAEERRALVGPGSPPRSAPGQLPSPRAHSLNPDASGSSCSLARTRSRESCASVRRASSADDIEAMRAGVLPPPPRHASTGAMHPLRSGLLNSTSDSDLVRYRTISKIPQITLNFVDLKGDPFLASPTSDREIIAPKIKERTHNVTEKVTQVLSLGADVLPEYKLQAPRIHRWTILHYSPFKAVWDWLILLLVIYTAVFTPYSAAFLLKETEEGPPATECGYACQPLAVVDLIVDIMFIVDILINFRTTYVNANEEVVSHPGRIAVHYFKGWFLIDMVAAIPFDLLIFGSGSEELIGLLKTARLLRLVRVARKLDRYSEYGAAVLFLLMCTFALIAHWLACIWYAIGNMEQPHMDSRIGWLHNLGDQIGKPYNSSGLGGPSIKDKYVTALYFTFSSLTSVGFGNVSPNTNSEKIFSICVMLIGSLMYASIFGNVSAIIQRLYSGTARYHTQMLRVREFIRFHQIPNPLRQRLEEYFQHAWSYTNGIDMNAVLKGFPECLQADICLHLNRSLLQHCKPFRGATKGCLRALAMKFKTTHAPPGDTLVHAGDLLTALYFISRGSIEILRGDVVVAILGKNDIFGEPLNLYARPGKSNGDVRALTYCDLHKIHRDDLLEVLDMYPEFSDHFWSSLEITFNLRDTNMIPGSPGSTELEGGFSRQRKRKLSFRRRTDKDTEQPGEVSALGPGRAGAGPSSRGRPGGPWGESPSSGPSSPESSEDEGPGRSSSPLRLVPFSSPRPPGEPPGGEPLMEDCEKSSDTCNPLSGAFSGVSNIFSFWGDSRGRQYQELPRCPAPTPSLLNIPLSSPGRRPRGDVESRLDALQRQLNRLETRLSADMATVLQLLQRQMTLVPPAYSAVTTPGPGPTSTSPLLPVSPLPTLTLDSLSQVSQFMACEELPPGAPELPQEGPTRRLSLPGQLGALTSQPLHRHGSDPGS

With `NNC(=O)c1ccncc1` [ISONIAZID], the MIC is greater than 10 µg/mL in [1], 2.46 µg/mL (≈ 17.9 µM) in [3] and 0.019 µg/mL (≈ 0.139 µM) in [5]. Besides, the results for the Activity in data set [2] and in data set [4] were 20.9 g and 1.76 log10CFU, respectively.

Regarding `COC(=O)NC(=O)c1ccsc1NC(=O)c1ccc(S(=O)(=O)N2CCCCC2)cc1`, the IC50 in data set [6] was 3.3 µM; in data set [7] it was 36.9 µg/mL (≈ 81.7 µM); in [11], 3.62 µg/mL (≈ 8.02 µM); in data set [13], 36.8 µg/mL (≈ 81.5 µM); in data set [15], 221 nM. Further, the MIC in data set [1] was 0.51 µg/mL (≈ 1.13 µM); in [3], 0.48 µg/mL (≈ 1.06 µM); in data set [5], 0.24 µg/mL (≈ 0.532 µM). For the same molecule, the remaining at 1 µM worked out at 1% in data set [8] and 22.7% in data set [10]. The selectivity ratio in [9] came out at 15. The half-life at 1 µM in data set [12] was determined as 14 min; in data set [14] it was 4.6 min.

Regarding `CCOC(=O)NC(=O)c1ccsc1NC(=O)c1ccc(S(=O)(=O)N2CCCC2)cc1`, the IC50 in data set [6] is greater than 30 µM; in data set [7], greater than 64 µg/mL; in [11], 58.2 µg/mL (≈ 129 µM); in data set [13], 62.9 µg/mL (≈ 139 µM). In addition, the figures for the MIC in data set [1], in data set [3] and in data set [5] were 0.03 µg/mL (≈ 0.0664 µM), 0.057 µg/mL (≈ 0.126 µM) and less than 0.016 µg/mL, respectively. Moreover, the Activity in [16] is on record as 4.81 log10CFU; with J774.A1 [17], 1.29 deltalog10CFU; in [18] it was 20.94 g; with J774.A1 [19] it was 1.19 deltalog10CFU. Also, the remaining at 1 µM worked out at 42% in [8] and 49.7% in [10]. Besides, the selectivity ratio in data set [9] is greater than 3640. Also, the half-life at 1 µM worked out at 29.7 min in data set [12] and 24 min in data set [14].

Source of the values: ChEMBL document CHEMBL5154717, “Identification of thiophene-benzenesulfonamide derivatives for the treatment of multidrug-resistant tuberculosis” (Eur J Med Chem, 2022).
